{
  "source": "paper PMC3349182",
  "about": "(British Journal of Cancer, 2012)",
  "key": {"[1]": {"tested_on": "patients with advanced, refractory solid tumours", "assay": "Anti-tumour efficacy by Response Evaluation Criteria in Solid Tumours", "assay_type": "in vivo, human", "method_in_brief": "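Patients took oral drug once daily on an empty stomach after an overnight fast, with only clear fluids within 2 h of dosing. Dosing was continuous in 28-day cycles until progressive disease or unacceptable toxicity. Tumour response was assessed by RECIST measurements, with CT imaging.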"}, "[2]": {"assay": "Plasma pharmacokinetics of E7080", "assay_type": "in vivo, human", "method_in_brief": "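Patients took oral drug once daily after an overnight fast. Blood and urine were sampled after a single dose and after multiple dosing. Drug concentrations were measured by LC-MS/MS. tmax, Cmax, AUC0-24, AUC0-∞, AUC0-τ, t½, CL/F and V/F were calculated. Terminal-phase parameters were omitted where too few terminal data points were available.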"}, "[3]": {"assay": "Food-effect investigation", "assay_type": "in vivo, human", "method_in_brief": "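At the MTD, patients were randomised to take the cycle 1 day 15 dose fed (after a high-fat meal) or fasted (overnight fast ⩾10 h). The day 22 dose was taken in the reverse state, with no food for 4 h after either dose. Plasma levels were measured by LC-MS/MS. The 90% CIs for log-transformed fed/fasted Cmax and AUC0-24 were derived by ANOVA; 80–125% was taken as no food effect.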"}, "[4]": {"tested_on": "patients with advanced radioiodine-refractory differentiated thyroid cancer", "conditions": "preliminary results, phase II; ref Sherman et al, 2011; cited from earlier work"}, "[5]": {"conditions": "0.2–6.4 mg per day, 21 patients"}, "[6]": {"conditions": "25 mg, eleven patients, high-fat meal vs overnight fast"}},
  "note": "Entries after “also recorded” stand apart in the source; their conditions may differ.",
  "data": [
    {"smiles": "COc1cc2nccc(Oc3ccc(NC(=O)NC4CC4)c(Cl)c3)c2cc1C(N)=O", "note": "[E7080]", "values": [
      {"measurement": "Best response: Not evaluated, %", "setting": "[1]; 25 mg per day, 24 patients", "result": "0 (0) %"},
      {"measurement": "Best response: Partial response, %", "setting": "[1]; 25 mg per day, 24 patients", "result": 13, "unit": "%"},
      {"measurement": "Best response: Progressive disease, %", "setting": "[1]; 25 mg per day, 24 patients", "result": 8, "unit": "%"},
      {"measurement": "Best response: Stable disease, %", "setting": "[1]; 25 mg per day, 24 patients", "result": 67, "unit": "%"},
      {"measurement": "Best response: Not evaluated, %", "setting": "[1]; 32 mg per day, 7 patients", "result": "0 (0) %"},
      {"measurement": "Best response: Partial response, %", "setting": "[1]; 32 mg per day, 7 patients", "result": 29, "unit": "%"},
      {"measurement": "Best response: Progressive disease, %", "setting": "[1]; 32 mg per day, 7 patients", "result": "0 (0) %"},
      {"measurement": "Best response: Stable disease, %", "setting": "[1]; 32 mg per day, 7 patients", "result": 43, "unit": "%"},
      {"measurement": "Best response: Not evaluated, %", "setting": "[1]; [5]", "result": 5, "unit": "%"},
      {"measurement": "Best response: Partial response, %", "setting": "[1]; [5]", "result": "0 (0) %"},
      {"measurement": "Best response: Progressive disease, %", "setting": "[1]; [5]", "result": 24, "unit": "%"},
      {"measurement": "Best response: Stable disease, %", "setting": "[1]; [5]", "result": 19, "unit": "%"},
      {"measurement": "Best response: Not evaluated, %", "setting": "[1]; 12–20 mg per day, 30 patients", "result": 3, "unit": "%"},
      {"measurement": "Best response: Partial response, %", "setting": "[1]; 12–20 mg per day, 30 patients", "result": 7, "unit": "%"},
      {"measurement": "Best response: Progressive disease, %", "setting": "[1]; 12–20 mg per day, 30 patients", "result": 23, "unit": "%"},
      {"measurement": "Best response: Stable disease, %", "setting": "[1]; 12–20 mg per day, 30 patients", "result": 50, "unit": "%"},
      {"measurement": "Best response: Not evaluated, %", "setting": "[1]; Total, 82 patients", "result": "2 (2) %"},
      {"measurement": "Best response: Partial response, %", "setting": "[1]; Total, 82 patients", "result": 9, "unit": "%"},
      {"measurement": "Best response: Progressive disease, %", "setting": "[1]; Total, 82 patients", "result": 17, "unit": "%"},
      {"measurement": "Best response: Stable disease, %", "setting": "[1]; Total, 82 patients", "result": 46, "unit": "%"},
      {"measurement": "Clinical benefit (PR rate plus SD rate), % of patients", "setting": "[1]; all doses", "result": 55, "unit": "%"},
      {"measurement": "Clinical benefit (PR rate plus SD rate), n patients", "setting": "[1]; all doses", "result": 45},
      {"measurement": "Patients with renal cancer with PR", "setting": "[1]; of nine patients with renal cancer", "result": "Four"},
      {"measurement": "Decrease in the sum of the longest tumour diameters", "setting": "[1]; one patient with melanoma (largest decrease)", "result": "approximately 85%"},
      {"measurement": "Overall reduction in tumour size (CT)", "setting": "[1]; one patient with melanoma, after 32 weeks' treatment", "result": 77, "unit": "%"},
      {"measurement": "Overall reduction in tumour size (CT)", "setting": "[1]; one patient with renal cancer, after 24 weeks' treatment", "result": 51, "unit": "%"},
      {"measurement": "Median progression-free survival (95% CI)", "setting": "[1]; patients with melanoma, n=14", "result": 217, "unit": "days"},
      {"measurement": "Median progression-free survival (95% CI)", "setting": "[1]; patients with renal cancer, all dose cohorts, n=9", "result": 477, "unit": "days"},
      {"measurement": "Dose dependence of exposure and Cmax", "setting": "[2]; 0.2 to 32 mg", "result": "dose-linear kinetics; also recorded: increased linearly with increasing dose"},
      {"measurement": "Accumulation after multiple dosing", "setting": "[2]; after 4 weeks' administration, once daily", "result": "no drug accumulation"},
      {"measurement": "Time to maximum concentrations", "setting": "[2]; after a single dose", "result": "≤ 3", "unit": "h"},
      {"measurement": "AUC ratio fed/fasted (90% CI)", "setting": "[3]; [6]", "result": "1.00 (90% CI 0.83–1.20)"},
      {"measurement": "Cmax ratio fed/fasted (90% CI)", "setting": "[3]; [6]", "result": "0.98 (90% CI 0.73–1.31)"},
      {"measurement": "tmax (median)", "setting": "[3]; fasted group", "result": 2.0, "unit": "h"},
      {"measurement": "tmax (median)", "setting": "[3]; fed group", "result": 5.0, "unit": "h"},
      {"measurement": "Objective response rate", "setting": "[4]", "result": 59, "unit": "%"}
    ]}
  ]
}
